# Measurements as given in the EternaBench riboswitch data.
# What was measured:
# MS2 coat protein [1] = experiment: apparent Kd, MS2 coat protein; higher = weaker binding; RNA-MaP array
# Method in brief: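 Designs measured on fewer than 10 clusters were excluded from the data. The rest were RNAs transcribed from sequenced DNA templates on an Illumina sequencing chip and incubated at room temperature, with or without input ligand, with fluorescently labeled MS2 coat protein at 1.5 nM to 3 μM for 0.8–1.5 h at the lowest to 10–20 min at the highest concentrations. Apparent Kd is the median of the per-cluster binding-curve fits.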
# MS2 coat protein [2] = experiment: apparent Kd, MS2 coat protein; higher = weaker binding; RNA-MaP array; FMN 200 µM where present
# Method in brief: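 The apparent Kd is reported as the median of filtered per-cluster binding-curve fits. To get these curves, designs transcribed by stalled E. coli RNA polymerase on Illumina sequencing-chip clusters were titrated with SNAP-549-labelled MS2 coat protein from 0.7 or 1.5 nM, doubling to 3 µM. Titrations were run without and then with constant ligand in 100 mM Tris-HCl pH 7.5, 80 mM KCl, 4 mM MgCl2, BSA, DTT, yeast tRNA and Tween-20, and green signal was normalised to red-channel RNA signal and control-cluster median Fmax.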
# [3] = designed as: OFF switch for flavin mononucleotide, no ligand
# [4] = ligand present: flavin mononucleotide, designed as: OFF switch for flavin mononucleotide
# [5] = designed as: ON switch for flavin mononucleotide, no ligand
# [6] = ligand present: flavin mononucleotide, designed as: ON switch for flavin mononucleotide
# [7] = designed as: ON switch for theophylline, no ligand
# [8] = ligand present: theophylline, designed as: ON switch for theophylline
sequence,measurement,setting,value
ACCAUCAUUGUUAGGAUAUGUAGAGUACUGAGGCUACAGAAGGAACAUGAGGAUCACCCAUGUGUUUCGGUGUA,apparent Kd,MS2 coat protein [1]; [3],31 nM
same,apparent Kd,MS2 coat protein [1]; [4],126 nM
UUUUUUUAACAGAAGGACAGACAUAUGAGGGACAUGAGGAUCACCCAUGUGUGCUCGCGUAGGCUGUAGGAUAUGUAGUGCUGG,apparent Kd,MS2 coat protein [1]; [3],11.2 nM
same,apparent Kd,MS2 coat protein [1]; [4],8.19 nM
ACUGGUUCGGUUGUCACACAUGAGGAUCACCCAUGUAAGGUAGAGGAUAUCGCUCCGUCCUUCGGCGAGAAGGCUAUUCGACGC,apparent Kd,MS2 coat protein [1]; [3],13 nM
same,apparent Kd,MS2 coat protein [1]; [4],10.3 nM
UCGUCACAUGUUAGGAUAUUGCUAGGAUCCUAGAACAAGAAGGAACAUGAGGAUCACCCAUGUCAGUGAAUCAU,apparent Kd,MS2 coat protein [1]; [3],23 nM
same,apparent Kd,MS2 coat protein [1]; [4],36 nM
CACGAGAACACUCAGGAUAUGACAAACAAGACAUGAGGAUCACCCAUGUGAAAUUACGGGUGCAAACAGAAGGGAGAAACUUACAC,apparent Kd,MS2 coat protein [1]; [5],48.6 nM
same,apparent Kd,MS2 coat protein [1]; [6],47.5 nM
AUUACAAGCACAGGAUAUAACAGUUGGUUCACAUGAGGAUCACCCAUGUAGCAUUGGGAAGUAGCUUAGAAGGGUGAGGUGGUU,apparent Kd,MS2 coat protein [1]; [5],183 nM
same,apparent Kd,MS2 coat protein [1]; [6],107 nM
AGUGGUGGGAAGGAUAUCUUCCGGCGUUAGCCUAGAGAAGGUCCCACAUGAGGAUCACCCAUGUUGACAUCGGU,apparent Kd,MS2 coat protein [1]; [3],373 nM
same,apparent Kd,MS2 coat protein [1]; [4],183 nM
AUACACAGAGUUAGGAUAUCUACAUAAAACAAAAUAGAGAAGGAACAUGAGGAUCACCCAUGUAAUGAUCAAAC,apparent Kd,MS2 coat protein [1]; [3],9.99 nM
same,apparent Kd,MS2 coat protein [1]; [4],9.45 nM
CAACUGGCAGAGGAUACCAGAUCAUUUAGAAACAUGAGGAUCACCCAUGUCGUAAGGAUAAUCCCUUGGCAGCCUAUCCGCCUCG,apparent Kd,MS2 coat protein [1]; [7],13.2 nM
same,apparent Kd,MS2 coat protein [1]; [8],10.8 nM
CCUUCAGAUGAGAAGGCCAUCUACGGCUGGACACGGCAGUAACAUGAGGAUCACCCAUGUUUAAUGGAGGAUAUCAACGGAAGC,apparent Kd,MS2 coat protein [1]; [5],12.3 nM
same,apparent Kd,MS2 coat protein [1]; [6],8.94 nM
UGGUAGCCACACUUCAAACAUCGACAAGAUACCAGUUAAUCAACGAACCCUUGGCAGCUUCGUACAUGAGGAUCACCCAUGUGGA,apparent Kd,"MS2 coat protein [1]; designed as: OFF switch for theophylline, no ligand",18.2 nM
same,apparent Kd,"MS2 coat protein [1]; ligand present: theophylline, designed as: OFF switch for theophylline",23 nM
GCUCACAUGAGGAUCACCCAUGUCACGAGGUGAUGAUGAACAAGAAGGAAACUCAUAUGAUCAGUUUAGGAUAUUGCCCAGCGA,apparent Kd,MS2 coat protein [1]; [3],791 nM
same,apparent Kd,MS2 coat protein [1]; [4],460 nM
UCUAUGUUAGGAUAUCUGUUGCAUGCCUGGCCGCGAUGCAAAGAGAAGGAACAUGAGGAUCACCCAUGUCAUAU,apparent Kd,MS2 coat protein [1]; [3],19.3 nM
same,apparent Kd,MS2 coat protein [1]; [4],41.6 nM
CUCAAACAUGAGGAUCACCCAUGUAAGGAUAUCCGUAAUAAAUUUGGUAAGAGGCGGCGGAGAAGGUACGCAGC,apparent Kd,MS2 coat protein [1]; [3],19.1 nM
same,apparent Kd,MS2 coat protein [1]; [4],17.9 nM
CAAACCAACUAGUAAAACAACAUGAGGAUCACCCAUGUAAGAGAGGAUAUUGAAAUCGAAAGCAACAAGAAGGCUCACCAUGUA,apparent Kd,MS2 coat protein [1]; [5],19.5 nM
same,apparent Kd,MS2 coat protein [1]; [6],15.8 nM
CGACAUUCAGGAUAUACAUGAGGAUCACCCAUGUUGAGAAGCACAAGAUACCAUAAAAGUAGAAGGGAACAAAA,apparent Kd,MS2 coat protein [1]; [3],13.3 nM
same,apparent Kd,MS2 coat protein [1]; [4],9.81 nM
UCUGUGAUCAACAUGAGGAUCACCCAUGUUACCACCUCUAGGCAGGAUAUGAGCGUACUAAGAAGUCAGAAGGGCCUUUUUACG,apparent Kd,MS2 coat protein [1]; [5],18.3 nM
same,apparent Kd,MS2 coat protein [1]; [6],10.1 nM
UAUCGAAGGUUUAAGGAUAUCGGCAGGCUCACAUGAGGAUCACCCAUGUCGCGAACAUCGCGCUACGAGAAGGUAAUCUUGAUGCA,apparent Kd,MS2 coat protein [1]; [5],58.9 nM
same,apparent Kd,MS2 coat protein [1]; [6],24.3 nM
CAUGUCAAAGACAUGAGGAUCACCCAUGUAAUCCAAGACGCAAGAAGGGCGUGUUGAACUAACACGCAGGAUAUUGACCCUGUU,apparent Kd,MS2 coat protein [1]; [3],57.5 nM
same,apparent Kd,MS2 coat protein [1]; [4],73.4 nM
CGUGUAGGGUAGGAUAUUCGAACACCACAAGGAGAAGAAGGACCUACAUGAGGAUCACCCAUGUGGUUAAUGGC,apparent Kd,MS2 coat protein [1]; [3],112 nM
same,apparent Kd,MS2 coat protein [1]; [4],225 nM
ACCGGCACCUAGGAUACCAGAUCCACAACAAACAUGAGGAUCACCCAUGUAUAAAGUGGUAUCCCUUGGCAGCCUGUGACAAUCG,apparent Kd,MS2 coat protein [1]; [7],16.5 nM
same,apparent Kd,MS2 coat protein [1]; [8],14.8 nM
GGCCAGGCAGCGGCCGCCACUUAGUGGGCCGAAUGUCCUUUGCUGAACAUGAGGAUCACCCAUGUAAGGACCGGGCUGUUCCGCA,apparent Kd,"MS2 coat protein [1]; designed as: OFF switch for tryptophan, no ligand",30.5 nM
same,apparent Kd,"MS2 coat protein [1]; ligand present: tryptophan, designed as: OFF switch for tryptophan",69.5 nM
GUGAAGAUCCUAGGAUAUGAGACACCCGUAAGCUCAGAAGGAGGACGCGUAGAGGGUAACAUGAGGAUCACCCAUGUGAGUAAG,apparent Kd,MS2 coat protein [1]; [5],16.9 nM
same,apparent Kd,MS2 coat protein [1]; [6],12.2 nM
GCUGUAAAGGAGAAGGUGAAUCGUAAGCUUGGUCAAGGAUAUCCGACUGGACAUGGCUGCAGACAUGAGGAUCACCCAUGUGCG,apparent Kd,MS2 coat protein [1]; [3],237 nM
same,apparent Kd,MS2 coat protein [1]; [4],113 nM
AGACAUGAGGAUCACCCAUGUUGCUGUACAGGAGUUAAAGUCUAGGAUAUUGGGUCAGAAAGCGACAAGAAGGAGACACGCCAG,apparent Kd,MS2 coat protein [1]; [5],11.2 nM
same,apparent Kd,MS2 coat protein [1]; [6],8.47 nM
CUCAGUGUGUAGAAGGUUUGCAUAGAAACAUCAAAAGGAUAUACAUGGUGAAGCCUUGAAACAUGAGGAUCACCCAUGUCUACG,apparent Kd,MS2 coat protein [1]; [5],632 nM
same,apparent Kd,MS2 coat protein [1]; [6],392 nM
GCAGUGCGUGAGGAUAUGUGAGUGAACACACACACAGAAGGCACAACAUGAGGAUCACCCAUGUUCCUGGUGCC,apparent Kd,MS2 coat protein [1]; [3],7.62 nM
same,apparent Kd,MS2 coat protein [1]; [4],7.95 nM
CAGACCCGGCGGGAGGAUAUACGAGAGAACACAUGAGGAUCACCCAUGUUGCACUAAACAGCGUGGUAGAAGGCCCAUCAUCUGUA,apparent Kd,MS2 coat protein [1]; [5],56.8 nM
same,apparent Kd,MS2 coat protein [1]; [6],11.9 nM
AUCAUGUAAGGAUAUGCCGAACCUGUUUUGUCGCGGUUAAAGCAGAAGGUACAUGAGGAUCACCCAUGUUAAAU,apparent Kd,MS2 coat protein [1]; [3],56.2 nM
same,apparent Kd,MS2 coat protein [1]; [4],54.4 nM
AGGUUACGUGUGAGGAUAUUAAGAUAUUAAAUUUAUAAGAAGGCACAUGAGGAUCACCCAUGUAUGACUUCCCA,apparent Kd,MS2 coat protein [1]; [3],5.66 nM
same,apparent Kd,MS2 coat protein [1]; [4],6.77 nM
AACGGUUUUUAGAAGGGCGUCAGGGACCUUGGACAUGAGGAUCACCCAUGUGUGCAGACACCUGCGCAGGAUAUAAGUUCUCUA,apparent Kd,MS2 coat protein [1]; [3],12.6 nM
same,apparent Kd,MS2 coat protein [1]; [4],9.53 nM
CCUAACCACAAGAAGGAUGAGAUGCGGCAUUUCAUAGGAUAUUGAUCACAUGAGGAUCACCCAUGUUGCCGUAAGGCGCUAGUC,apparent Kd,MS2 coat protein [1]; [5],321 nM
same,apparent Kd,MS2 coat protein [1]; [6],136 nM
AUUUCAUGUGUAGGAUAUCGCAUUCAGAACUAGCCAUCCACAUGAGGAUCACCCAUGUGUGCGGGCGAGAAGGACACGAGGGCA,apparent Kd,MS2 coat protein [1]; [5],9.72 nM
same,apparent Kd,MS2 coat protein [1]; [6],7.55 nM
UGUCACCGUGCAGGAUAUGCCUGCACGUCGCGGGCAGAAGGGCACAUGAGGAUCACCCAUGUAGAGCUGGGCUCGUCAAGGGAG,apparent Kd,MS2 coat protein [2]; [3],9.05 nM
same,apparent Kd,MS2 coat protein [2]; [4],9.85 nM
GCUGCAAAUGAGAAGGCGAUCAUGAAACAUGAUCGAGGAUAUCAUGUUUACAUGAGGAUCACCCAUGUAUGGGUAUAUUGCAGC,apparent Kd,MS2 coat protein [2]; [5],707 nM
same,apparent Kd,MS2 coat protein [2]; [6],14.3 nM
GUCAGCUCGUGAGGAUAUUCAACACUGCUUCGGCAGUGUAUUAAGAUCACAUGAGGAUCACCCAUGUAGAAGGCACGAGCUGAU,apparent Kd,MS2 coat protein [2]; [3],5.79 nM
same,apparent Kd,MS2 coat protein [2]; [4],10.8 nM
CGUAUGUCAGGAUAUGCGUAUGCCGCCCAGAACGGGCAGCAGCAGAAGGGACAUGAGGAUCACCCAUGUUCGGG,apparent Kd,MS2 coat protein [2]; [3],68.3 nM
same,apparent Kd,MS2 coat protein [2]; [4],73.1 nM
UUUUUUUUAGUAAGGAUAUGAUGCAGGAAACUGCGUCAGAAGGUACAUGAGGAUCACCCAUGUUAAUUUUUUUU,apparent Kd,MS2 coat protein [2]; [3],17.2 nM
same,apparent Kd,MS2 coat protein [2]; [4],22.4 nM
AUCAGCUCGUCAGGAUAUACGUUACUGCGUCAGCAGUGUGGUAAGAUCACAUGAGGAUCACCCAUGUAGAAGGGACGAGCUGAU,apparent Kd,MS2 coat protein [2]; [3],61.8 nM
same,apparent Kd,MS2 coat protein [2]; [4],653 nM
CGAUGCAGAGGAUAUACAUGAGGAUCACCCAUGUACCUACUCGGGCGUCCUCUUAGAUGUAGAAGGCUGACACU,apparent Kd,MS2 coat protein [2]; [3],62.6 nM
same,apparent Kd,MS2 coat protein [2]; [4],72 nM
AAAACAUGAGGAUCACCCAUGUAAAGAACGGUUAAUAAAUGUGAGGAUAUACUAAAAUUUACGUAGUAGAAGGCACUGGGUACA,apparent Kd,MS2 coat protein [2]; [5],20.8 nM
same,apparent Kd,MS2 coat protein [2]; [6],25.1 nM
CUAUGUUAGCAGGAUAUGCCAUUAUUCCUUUACGCAGAAGGGCUUACAUGAGGAUCACCCAUGUUACAUUUCAU,apparent Kd,MS2 coat protein [2]; [3],14.1 nM
same,apparent Kd,MS2 coat protein [2]; [4],29.8 nM
GGCAUGCAAAUAAAACAUGAGGAUCACCCAUGUGAGUCUCAUGAGGAUAUGCAGGUCAAAGACUUGCAGAAGGCAUGGCGUGCC,apparent Kd,MS2 coat protein [2]; [5],1950 nM
same,apparent Kd,MS2 coat protein [2]; [6],132 nM
AUAAUUUUAUAAUUCUAUUUAUUCAGAAGGCAUAACAUGAGGAUCACCCAUGUAAAUUAAUGUUAUGAGGAUAUGAUUUGGUUA,apparent Kd,MS2 coat protein [2]; [3],18.6 nM
same,apparent Kd,MS2 coat protein [2]; [4],130 nM
GGGUACAUCGGAGGAUAUCAUGUAAGUACAUGAGGAUCACCCAUGUCGAUGGAGACAUCGGAGAUUGAGAAGGCCGAUGUACCG,apparent Kd,MS2 coat protein [2]; [5],152 nM
same,apparent Kd,MS2 coat protein [2]; [6],8.71 nM
